# Measured values published in ChEMBL document CHEMBL1136556, “Synthesis and SAR of alpha-acylaminoketone ligands for control of gene expression” (2003).
# Experiments:
# Type in all cases: functional
# [1] = target: T1, Ecdysone receptor (Bombyx mori) (UniProt P49881); assay: Agonist activity against Bombyx mori ecdysone receptor
# T1 sequence (whole entry): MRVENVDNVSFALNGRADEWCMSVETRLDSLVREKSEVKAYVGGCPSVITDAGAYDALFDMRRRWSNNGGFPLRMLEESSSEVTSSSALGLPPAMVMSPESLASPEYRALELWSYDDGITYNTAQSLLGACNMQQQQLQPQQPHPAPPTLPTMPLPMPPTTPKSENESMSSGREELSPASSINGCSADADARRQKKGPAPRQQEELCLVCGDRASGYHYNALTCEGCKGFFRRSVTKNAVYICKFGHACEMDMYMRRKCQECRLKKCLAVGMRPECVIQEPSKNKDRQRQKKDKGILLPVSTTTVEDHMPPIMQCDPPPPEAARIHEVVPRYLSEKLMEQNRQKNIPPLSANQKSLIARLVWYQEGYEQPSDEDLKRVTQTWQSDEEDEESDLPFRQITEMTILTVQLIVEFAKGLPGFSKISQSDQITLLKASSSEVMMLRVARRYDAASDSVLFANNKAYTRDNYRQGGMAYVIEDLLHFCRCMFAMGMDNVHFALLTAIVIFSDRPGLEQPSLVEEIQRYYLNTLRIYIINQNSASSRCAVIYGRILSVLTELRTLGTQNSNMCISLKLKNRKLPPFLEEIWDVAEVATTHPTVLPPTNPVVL
# How it was run: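 HEK-293 clone Z3 stably expressing Bombyx mori EcR with a β-galactosidase reporter under an ecdysone response element. Cells seeded at 2.5 × 10⁴ cells mL⁻¹ and held 24 h at 37 °C, 5% CO₂. Ligands from 10 mM DMSO stocks were diluted 100-fold in medium (final DMSO 0.03%). Luminescence read at 48 h; dose-response value is the dose giving 50% of maximal transactivation.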
# HEK293 = assay: Dose response transactivation assay result expressed as dose affording 50% of max transactivation; conditions: Homo sapiens, read-out: LC50
# How it was run: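 HEK-293 clone Z3 engineered to express Bombyx mori EcR, with a β-galactosidase gene under an ecdysone response element. Cells seeded at 2.5 × 10⁴ cells mL⁻¹, grown 24 h at 37 °C in 5% CO₂, then dosed across a concentration series from 10 mM DMSO stocks. Final DMSO 0.03%. Bioluminescent β-gal readout at 48 h; value is dose giving 50% of maximum transactivation.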
# [2] = Ratio of max level of gene expression of compound to max level of gene expression with compound 1d
# How it was run: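 Dose-response assay in Z3 HEK-293 cells (Bombyx mori EcR, ecdysone response element–β-galactosidase reporter), 48 h ligand exposure, final DMSO 0.03%, bioluminescent read-out. Value is the compound's maximal reporter expression divided by the maximal expression given by the reference dibenzoylhydrazine ecdysone agonist.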
Structure (SMILES),Fold induction [1],EC50 (transactivation) (HEK293),Rel Max FI [2]
COc1ccccc1C(=O)C1(NC(=O)c2cccc(OC)c2C)CCCC1,1200,5.2 µM,0.7
O=C(NC1(C(=O)c2ccccc2)CCCC1)c1ccccc1,2,,
COc1cccc(C(=O)NC(C)(C(=O)c2ccccc2C)C(C)C)c1C (stereo unspecified),452,18 µM,0.26
COc1cccc(C(=O)NC2(C(=O)c3ccccc3)CCCC2)c1,2,,
O=C(NC1(C(=O)c2ccccc2)CCCC1)c1ccc2c(c1)OCO2,1,,
COc1cccc(C(=O)NC(C)(C(=O)c2cccc(C)c2)C(C)C)c1C (stereo unspecified),370,8.6 µM,0.47
COc1cccc(C(=O)NC(C)(C(=O)c2ccc(F)c(C)c2)C(C)C)c1C (stereo unspecified),,,0.24
COc1cccc(C(=O)NC2(C(=O)c3ccccc3)CCCC2)c1C,71,2.7 µM,0.14
CCc1ccc(C(=O)NC(C)(C)C(=O)c2ccccc2)cc1,2,,
COc1cccc(C(=O)NC(C)(C(=O)c2cc(C)cc(C)c2)C(C)C)c1C (stereo unspecified),751,2.1 µM,0.75
CCC(CC)(NC(=O)c1cccc(OC)c1C)C(=O)c1cccc(C)c1,525,6.6 µM,0.25
COc1cccc(C(=O)NC2(C(=O)c3ccc(F)cc3)CCCC2)c1C,218,15 µM,0.14
COc1cccc(C(=O)C(C)(NC(=O)c2cccc(OC)c2C)C(C)C)c1 (stereo unspecified),35,25.5 µM,0.12
COc1cccc(C(=O)NC(C)(C(=O)c2ccccc2)C(C)C)c1C (stereo unspecified),71,33.3 µM,0.04
CCC(CC)(NC(=O)c1cccc(OC)c1C)C(=O)c1cc(C)cc(C)c1,1000,4.5 µM,0.6
CCC(CC)(NC(=O)c1cccc(OC)c1C)C(=O)c1ccc(OC)cc1,4,,
COc1cccc(C(=O)NC(C)(C)C(=O)c2ccccc2)c1C,2,,
CC(C)(NC(=O)c1ccccc1)C(=O)c1ccccc1,1,,
COc1ccc(C(=O)C2(NC(=O)c3cccc(OC)c3C)CCCC2)cc1,5,,

Structure (SMILES),Fold induction [1],EC50 (transactivation) (HEK293),Rel Max FI [2]
COc1cccc(C(=O)NC2(C(=O)c3ccccc3C)CCCC2)c1C,30,,
CCC(CC)(NC(=O)c1cccc(OC)c1C)C(=O)c1ccccc1OC,384,6.2 µM,0.29
CCC(CC)(NC(=O)c1cccc(OC)c1C)C(=O)c1ccc(F)cc1,60,13.7 µM,0.04
CCC(CC)(NC(=O)c1cccc(OC)c1C)C(=O)c1cccc(OC)c1,256,33.3 µM,0.01
COc1cccc(C(=O)NC2(C(=O)c3ccc(C)cc3)CCCC2)c1C,21,,
CCC(CC)(NC(=O)c1cccc(OC)c1C)C(=O)c1ccc(F)c(C)c1,223,10.4 µM,0.07
COc1cccc(C(=O)C2(NC(=O)c3cccc(OC)c3C)CCCC2)c1,,,0.12
COc1cccc(C(=O)NC2(C(=O)c3cc(C)cc(C)c3)CCCC2)c1C,660,1.9 µM,0.85
COc1cccc(C(=O)NC2(C(=O)c3ccc(F)c(C)c3)CCCC2)c1C,487,3.5 µM,0.43
COc1cccc(C(=O)NC2(C(=O)c3cccc(C)c3)CCCC2)c1C,291,3.4 µM,0.46
CC(C)(NC(=O)c1ccc2c(c1)OCO2)C(=O)c1ccccc1,1,,
COc1ccccc1C(=O)C(C)(NC(=O)c1cccc(OC)c1C)C(C)C (stereo unspecified),599,15 µM,0.2
Cc1ccccc1C(=O)NC1(C(=O)c2ccccc2)CCCC1,2,,
CCC(CC)(NC(=O)c1cccc(OC)c1C)C(=O)c1ccc(C)cc1,8,,
CCC(CC)(NC(=O)c1cccc(OC)c1C)C(=O)c1ccccc1C,5,,
CCC(CC)(NC(=O)c1cccc(OC)c1C)C(=O)c1ccccc1,11,,
COc1cccc(C(=O)NC(C)(C)C(=O)c2ccccc2)c1,1,,
Cc1ccccc1C(=O)NC(C)(C)C(=O)c1ccccc1,1,,
COc1cccc(C(=O)NC(C)(C(=O)c2ccc(C)cc2)C(C)C)c1C (stereo unspecified),31,20 µM,0.05
